From PubChem
MT1-MMP act inh = blockers of MT1-MMP proenzyme processing, primary screen, HT1080 RFP-PRO-GFP cells, GFP/RFP fluorescence; Matrix metalloproteinase-14 (Homo sapiens), P50281; GFP/RFP ratio fluorescence, overnight; percent of plate control window, DMSO zero; GFP/RFP ratio change, % at 20 µM; actives 0.061% (n = 360,000);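 active means GFP/RFP ratio change of at least 30% with cell ATP level not reduced by more than half and red fluorescence within 50% of control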
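Test system: HT1080 cells expressing an RFP-PRO-GFP fluorescent reporter construct / Compound dosing: single-point 20 µM compound, 1% DMSO / Schedule: cells overnight before dosing, compound overnight, 37 °C, 5% CO2 / Evaluation: GFP/RFP fluorescence ratio / Control set: DMSO and RFP-L50D-GFP cell wells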
DDE Tn7 FP inh = inhibitors of Tn7 peptide binding to fibrin DD(E), primary screen, biochemical, fluorescence polarization, human fibrin, Tn7 probe | inhibition, % at 8.3 µM | actives 0.13% (n = 370,000) | FP displacement of FITC-Tn7 peptide from fibrin DD(E); 0% = median of compound wells per plate | Fibrinogen beta chain (Homo sapiens), P02675;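 active means inhibition above the mean of compounds falling within the control limits plus 3 SD of them, cut at about 14% in these data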;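 further: 0% = plate median of compound wells and 100% = 10 µM Aha-Tn7 peptide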
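Test system – human fibrin DD(E) · Times – 10 min preincubation, 3 h with tracer, room temperature · Detection – fluorescence polarization of the labelled Tn7 tracer · Measure – percent inhibition normalized to high-control wells · Benchmarks – high control wells with 10 µM unlabelled Aha-Tn7 peptide (full inhibition) · Repeats – singlicate testing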
DDE Tn6 FP inh = inhibitors of Tn6 peptide binding to fibrin DD(E), primary screen, biochemical, fluorescence polarization, human fibrin, Tn6 probe. inhibition, % at 8.3 µM. Fibrin DD(E) TRITC-Tn6 fluorescence polarization displacement. AID 720509, 2013. Fibrinogen beta chain (Homo sapiens), P02675. actives 0.21% (n = 370,000);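 active means inhibition above a per-campaign cutoff: mean of compounds within control limits plus 3 SD, cut at about 15% in these data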;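 further: 0% = median of all compound wells on the plate and 100% = blocking peptide control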
ADAM17 inh = ADAM17 inhibitors, primary screen, biochemical, QFRET. Disintegrin and metalloproteinase domain-containing protein 17 (Homo sapiens), P78536. recombinant ADAM17, EDANS/DABCYL FRET peptide cleavage. inhibition, % at 6.95 µM. actives 0.83% (n = 370,000);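 active means inhibition above the mean of compounds lying between control limits plus 3 SD, set per campaign, cut at about 8.5% in these data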;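 further: 0% = DMSO-only wells as the low control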
ADAM10 inh = human ADAM10 inhibitors, primary screen, biochemical, QFRET, HTS; actives 0.62% (n = 370,000); AID 720582, 2013; inhibition, % at 7 µM; recombinant ADAM10, EDANS/DABCYL FRET peptide cleavage, 3 h;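 active means inhibition above a per-campaign cutoff equal to the mean of compounds falling between control-based bounds plus 3 SD, cut at about 20% in these data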;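 further: 0% = DMSO wells while the 100% control is not disclosed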
Target sequence (O14672 214-748 limits assumed): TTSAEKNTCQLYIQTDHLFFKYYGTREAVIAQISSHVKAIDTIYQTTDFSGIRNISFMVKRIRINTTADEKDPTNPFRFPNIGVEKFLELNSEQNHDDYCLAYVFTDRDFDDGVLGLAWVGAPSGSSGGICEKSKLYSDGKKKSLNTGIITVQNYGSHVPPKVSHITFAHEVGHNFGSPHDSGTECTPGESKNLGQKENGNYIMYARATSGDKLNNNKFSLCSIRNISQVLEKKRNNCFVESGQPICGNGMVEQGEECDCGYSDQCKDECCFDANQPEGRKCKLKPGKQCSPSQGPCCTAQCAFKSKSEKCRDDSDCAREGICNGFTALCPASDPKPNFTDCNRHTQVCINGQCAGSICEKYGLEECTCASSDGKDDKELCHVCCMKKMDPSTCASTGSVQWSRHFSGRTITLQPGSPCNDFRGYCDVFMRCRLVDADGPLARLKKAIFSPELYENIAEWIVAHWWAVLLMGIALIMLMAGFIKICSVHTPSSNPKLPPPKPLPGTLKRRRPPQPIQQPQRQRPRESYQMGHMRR
ADAM10 confirm = human ADAM10 inhibitors, confirmation, biochemical, QFRET, triplicate. inhibition, % at 6.95 µM. ADAM10 QFRET peptide cleavage, EDANS fluorescence. AID 743208, 2013. shares compounds with ADAM10 inh. actives 1% (n = 2,100);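 active means inhibition above about 20% chosen separately for each screening run, limit read from the data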;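 further: 0% = DMSO wells and 100% = marimastat wells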
ADAM17 ctr = ADAM17 inhibitors, counter-screen for ADAM10 exosite inhibitor project, biochemical, QFRET, high throughput. inhibition, % at 6.95 µM. ADAM17 QFRET peptide cleavage, EDANS fluorescence. AID 743214, 2013. shares compounds with ADAM10 inh. actives 0.5% (n = 2,100);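 active means mean triplicate inhibition above the solvent-only control wells' mean plus 3 SD, cut at about 12% in these data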;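 further: 0% = DMSO wells and 100% = marimastat wells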
ADAM10 counter = ADAM10 inhibitors, counter-screen for ADAM17 exosite inhibitor project, biochemical, FRET, human ADAM10 | actives 47% (n = 2,900) | inhibition, % at 6.95 µM | recombinant ADAM10, EDANS/DABCYL FRET peptide cleavage, 3 h | shares compounds with ADAM17 inh;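 active means mean inhibition over the triplicate runs exceeds the activity threshold set in the earlier primary screen, cut at about 20% in these data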;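 further: 0% = DMSO wells and 100% = marimastat wells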
ADAM17 confirm = ADAM17 inhibitors, hit retest, confirmation, biochemical, QFRET peptide cleavage | shares compounds with ADAM17 inh | recombinant ADAM17, EDANS/DABCYL QFRET peptide cleavage | inhibition, % at 6.95 µM | actives 65% (n = 2,900);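 active means mean inhibition across replicates above the hit cutoff set in the primary screen, cut at about 8.5% in these data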;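 further: 0% = DMSO wells and 100% = marimastat wells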
* marks the source's active call; other numbers are inactive results; · = no result shown. The list is not random: actives were taken first. Their share in the collection is about 1.6%.

SMILES	MT1-MMP act inh	DDE Tn7 FP inh	DDE Tn6 FP inh	ADAM17 inh	ADAM10 inh	ADAM10 confirm	ADAM17 ctr	ADAM10 counter	ADAM17 confirm
CCCCC[C@H](C)N1C[C@@H](COCc2ccccc2)Oc2cc(N3CC[C@H](O)C3)ccc2S1(=O)=O	4	1	-1	13*	21*	11	4	30*	21*
c1ccc(-c2csc(Nc3ccccn3)n2)cc1	1	-1	-5	1	4	·	·	·	·
CC(C)(C)c1ccc(OCCC(=O)Nc2cccc(S(=O)(=O)N3CCOCC3)c2)cc1	0	-5	-6	15*	32*	5	4	32*	19*
CN1C(C(=O)Nc2ccc(OC(F)(F)F)cc2)=CC(c2cccs2)=NS1(=O)=O	-3	0	-6	13*	26*	10	4	22*	16*
Cc1noc(C)c1COC(=O)c1cccc(S(=O)(=O)N2CCOCC2)c1	6	0	-6	-5	4	·	·	·	·
COc1ccc(N2C(=O)c3n[nH]c(C)c3C2c2ccc(F)cc2)cc1 (configuration not stated)	·	3	0	-5	-15	·	·	·	·
CC(C)C[C@H](NC(=O)c1[nH]cnc1C(=O)Nc1ccc(CNC(=O)OC(C)(C)C)cc1)C(=O)OCc1ccccc1	6	-2	-4	-1	5	·	·	·	·
O=C(CNC(=O)c1[nH]cnc1C(=O)NC(c1ccccc1)c1ccccc1)OCc1ccccc1	-2	1	-14	11*	21*	9	3	29*	13*
Cc1cc2nc(-c3ccc(SCC(=O)Nc4ccc(S(=O)(=O)N5CCCC5)cc4)nc3)[nH]c2cc1C	0	9	0	-34	-86	·	·	·	·
C[C@@H]1CN([C@H](C)CO)C(=O)c2cc(NC(=O)Nc3ccc(F)cc3)ccc2O[C@@H](C)CCCCO[C@H]1CN(C)S(=O)(=O)c1ccc(Cl)cc1	1	10	-5	13*	32*	9	4	34*	17*
COc1cc(/C=N/O)cc(Br)c1OCc1ccc(Cl)cc1	-3	3	-8	8.9*	21*	13	3	21*	11*
CCCCCCCCN1CCS(=O)(=O)N(Cc2ccc(F)cc2)C(C(=O)OC)C1 (configuration not stated)	·	-2	2	1	2	·	·	·	·
N#CC1=C(N)NC(SCC(=O)c2ccc(Br)cc2)=C(C#N)C12CCCCC2	5	-1	2	13*	22*	5	1	42*	19*
CCN1CCCCC(NC(=O)c2ccc(F)c(F)c2)C1=O (configuration not stated)	·	-4	7	1	3	·	·	·	·
COc1cc(C(O)c2nc(-c3ccc4ccccc4c3)cs2)ccc1F (configuration not stated)	1	11	-8	23*	49*	11	3	22*	15*
